This note sets out measurements from ChEMBL document CHEMBL1949603, “Discovery of CS-0777: A Potent, Selective, and Orally Active S1P1 Agonist” (ACS Med Chem Lett, 2011).

In data set [1] the test system is Rattus norvegicus. Kind of data set: Reduction of cumulative disease score in Lewis rat EAE model at 0.1 mg/kg, po administered daily for 20 days measured after 8 to 21 days relative to control. It counts as functional, organism-based. Further details: dose 0.1 mg/kg. The method in brief: (§1)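 EAE was induced in 6-week-old female Lewis rats by injecting guinea pig myelin basic protein fragment 68−82 with adjuvant into both hind footpads on day 0. Dosing was oral, daily on days 0–20 (0.01–1 mg/kg). Clinical score (0–6 scale) was recorded daily on days 8–21 and summed to a cumulative score. Analysis used a nonparametric Dunnett test versus vehicle.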

In data set [2] the test system is Rattus norvegicus. Briefly: Cmax in Sprague-Dawley rat assessed as CS-0777-phosphate at 0.1 mg/kg, po. As to conditions: in vivo. It counts as ADME, organism-based. More on the design: dose 0.1 mg/kg, route oral. An outline of the steps: (§2)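 Male Sprague−Dawley rats given one oral dose of parent drug at 0.1 or 1 mg/kg. Blood levels of parent and phosphate metabolite were measured over time. Bioavailability of the phosphate is the ratio of its AUC after oral dosing to its AUC after intravenous parent dosing at the same dose. Values are mean ± SD of four animals.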

Data set [3] is described as follows: Tmax in Sprague-Dawley rat at 1 mg/kg, po. It counts as ADME, organism-based. More on the design: dose 1 mg/kg, route oral. As to conditions: in vivo. An outline of the steps: as §2
The nature of data set [4]: Half life in Sprague-Dawley rat at 1 mg/kg, po. It counts as ADME, organism-based. Further details: dose 1 mg/kg, route oral. The following applies: in vivo. An outline of the steps:
as §2

In data set [5] the test system is Rattus norvegicus. Kind of data set: Cmax in Sprague-Dawley rat assessed as CS-0777-phosphate at 1 mg/kg, po. It counts as ADME, organism-based. More on the design: dose 1 mg/kg, route oral. The following applies: in vivo. The method in brief: as §2
Data set [6] concerns Rattus norvegicus. Briefly: Oral bioavailability in Sprague-Dawley rat assessed as CS-0777-phosphate at 0.1 mg/kg. As to conditions: in vivo. It counts as ADME, organism-based. An outline of the steps: as §2
For data set [7], the system named is Rattus norvegicus. Kind of data set: Lymphopenic activity in Lewis rat assessed as recovery of blood lymphocytes at 0.1 mg/kg, po after 48 hrs relative to control. It counts as functional. An outline of the steps:
(§3)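 Lewis rats received one oral dose of 0.1 or 1 mg/kg in 1% MC vehicle. Lymphocytes were counted by automatic hemacytometer and expressed relative to vehicle controls. n = 5 per group, mean ± SE.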

Data set [8] has as its system Rattus norvegicus. Briefly: Half life in Sprague-Dawley rat assessed as CS-0777-phosphate at 0.1 mg/kg, po. The following applies: in vivo. Further details: dose 0.1 mg/kg, route oral. It counts as ADME, organism-based. The method in brief: as §2
A short description of data set [9]: Cmax in Sprague-Dawley rat at 1 mg/kg, po. It counts as ADME, organism-based. More on the design: dose 1 mg/kg, route oral. As to conditions: in vivo. An outline of the steps:
as §2

In data set [10] the test system is Rattus norvegicus. Briefly: Tmax in Sprague-Dawley rat assessed as CS-0777-phosphate at 0.1 mg/kg, po. It counts as ADME, organism-based. As to conditions: in vivo. More on the design: dose 0.1 mg/kg, route oral. An outline of the steps: as §2
The nature of data set [11]: Total body clearance in Sprague-Dawley rat at 1 mg/kg, iv. It counts as ADME, organism-based. More on the design: dose 1 mg/kg, route intravenous. The following applies: in vivo. An outline of the steps:
(§4)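 Clearance and steady-state volume of distribution were calculated from blood data after intravenous dosing of the parent drug to male Sprague−Dawley rats at 0.1 or 1 mg/kg. Values are mean ± SD of four animals.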

In data set [12] the test system is Rattus norvegicus. Briefly: AUC (0 to infinity) in Sprague-Dawley rat assessed as CS-0777-phosphate at 0.1 mg/kg, po. It counts as ADME, organism-based, Plasma. More on the design: dose 0.1 mg/kg, route oral, time infinity. The following applies: in vivo. The method in brief:
as §2

Data set [13] concerns Rattus norvegicus. Kind of data set: Lymphopenic activity in Lewis rat assessed as reduction in blood lymphocyte counts at 1 mg/kg, po after 12 hrs relative to control. It counts as functional. More on the design: scale not given: the % may be the effect or the level left. The method in brief:
as §3

Data set [14] has as its system Rattus norvegicus. Kind of data set: Lymphopenic activity in Lewis rat assessed as recovery in blood lymphocyte counts at 1 mg/kg, po after 5 days. It counts as functional, organism-based. Further details: dose 1 mg/kg. An outline of the steps: as §3
A short description of data set [15]: Volume of distribution at steady state in Sprague-Dawley rat at 0.1 mg/kg, iv. It counts as ADME, organism-based. As to conditions: in vivo, read-out: Vdss. Further details: dose 0.1 mg/kg, route intravenous. An outline of the steps:
as §4

Data set [16] can be described thus: AUC (0 to infinity) in Sprague-Dawley rat at 0.1 mg/kg, po. More on the design: dose 0.1 mg/kg, route oral, time infinity. It counts as ADME, organism-based, Plasma. The following applies: blood. An outline of the steps:
as §2

Data set [17] is described as follows: Volume of distribution at steady state in Sprague-Dawley rat at 1 mg/kg, iv. It counts as ADME, organism-based. The following applies: in vivo, read-out: Vdss. More on the design: dose 1 mg/kg, route intravenous. An outline of the steps:
as §4

Data set [18] has as its system Rattus norvegicus. Briefly: Half life in Sprague-Dawley rat assessed as CS-0777-phosphate at 1 mg/kg, po. It counts as ADME, organism-based. More on the design: dose 1 mg/kg, route oral. The following applies: in vivo. An outline of the steps: as §2
The subject of data set [19] is Rattus norvegicus. Briefly: Tmax in Sprague-Dawley rat assessed as CS-0777-phosphate at 1 mg/kg, po. Further details: dose 1 mg/kg, route oral. As to conditions: in vivo. It counts as ADME, organism-based. An outline of the steps:
as §2

The subject of data set [20] is Rattus norvegicus. Kind of data set: Oral bioavailability in Sprague-Dawley rat assessed as CS-0777-phosphate at 1 mg/kg. The following applies: in vivo. It counts as ADME, organism-based. An outline of the steps: as §2
Data set [21] relates to Rattus norvegicus. Kind of data set: Lymphopenic activity in Lewis rat assessed as recovery of blood lymphocytes at 1 mg/kg, po after 48 hrs relative to control. It counts as functional. The method in brief:
as §3

Data set [22] is described as follows: Oral bioavailability in Sprague-Dawley rat at 0.1 mg/kg. It counts as ADME, organism-based. The following applies: in vivo. An outline of the steps:
as §2

In data set [23] the test system is Rattus norvegicus. Briefly: AUC (0 to infinity) in Sprague-Dawley rat assessed as CS-0777-phosphate at 1 mg/kg, po. It counts as ADME, organism-based, Plasma. More on the design: time infinity, dose 1 mg/kg, route oral. As to conditions: in vivo. The method in brief: as §2
For data set [24], the system named is Rattus norvegicus. Briefly: Lymphopenic activity in Lewis rat assessed as recovery in blood lymphocyte counts at 0.1 mg/kg, po after 5 days. It counts as functional, organism-based. More on the design: dose 0.1 mg/kg. The method in brief: as §3
The subject of data set [25] is Rattus norvegicus. Briefly: Lymphopenic activity in Lewis rat assessed as reduction in blood lymphocyte counts at 0.1 mg/kg, po after 12 hrs relative to control. It counts as functional. More on the design: scale not given: the % may be the effect or the level left. An outline of the steps:
as §3

A short description of data set [26]: Oral bioavailability in Sprague-Dawley rat at 1 mg/kg. It counts as ADME, organism-based. As to conditions: in vivo. The method in brief:
as §2

For data set [27], the system named is Rattus norvegicus. Briefly: Reduction of cumulative disease score in Lewis rat EAE model at 1 mg/kg, po administered daily for 20 days measured after 8 to 21 days relative to control. It counts as functional, organism-based. Further details: dose 1 mg/kg. The method in brief: as §1
Data set [28] can be described thus: Total body clearance in Sprague-Dawley rat at 0.1 mg/kg, iv. The following applies: in vivo. Further details: dose 0.1 mg/kg, route intravenous. It counts as ADME, organism-based. An outline of the steps: as §4
A short description of data set [29]: Cmax in Sprague-Dawley rat at 0.1 mg/kg, po. It counts as ADME, organism-based. Further details: dose 0.1 mg/kg, route oral. The following applies: in vivo. An outline of the steps: as §2
Data set [30] can be described thus: Tmax in Sprague-Dawley rat at 0.1 mg/kg, po. It counts as ADME, organism-based. Further details: dose 0.1 mg/kg, route oral. The following applies: in vivo. The method in brief: as §2
The nature of data set [31]: AUC (0 to infinity) in Sprague-Dawley rat at 1 mg/kg, po. It counts as ADME, organism-based, Plasma. The following applies: blood. Further details: time infinity, dose 1 mg/kg, route oral. An outline of the steps:
as §2

A short description of data set [32]: Half life in Sprague-Dawley rat at 0.1 mg/kg, po. It counts as ADME, organism-based. More on the design: dose 0.1 mg/kg, route oral. As to conditions: in vivo. The method in brief: as §2
For data set [33], the target named is Sphingosine 1-phosphate receptor 1 (Rattus norvegicus, UniProt P48303). Kind of data set: Agonist activity at rat S1P1 receptor expressed in CHO-K1 cells by [35S]GTPgammaS binding assay. It counts as functional, cell-based. The method in brief: (§5)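 Agonist-evoked [35S]GTPγS binding was measured on human or rat S1P1 or S1P3 expressed in transfected CHO-K1 cells.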
(Binding of GTPγS marks nucleotide exchange on a G protein.)

Data set [34] can be described thus: Agonist activity at rat S1P3R expressed in CHO-K1 cells by [35S]GTPgammaS binding assay. It counts as functional, cell-based. An outline of the steps: as §5
In data set [35] the target is Sphingosine 1-phosphate receptor 2 (Homo sapiens) (UniProt O95136). Briefly: Binding affinity to human S1P2R.
The target of data set [36] is Sphingosine 1-phosphate receptor 5 (Homo sapiens, UniProt Q9H228). Briefly: Agonist activity at human S1P5R. It counts as functional.
For data set [37], the species on record is Homo sapiens. Kind of data set: Selectivity ratio of EC50 for human S1P3R to EC50 for human S1P1R. An outline of the steps:
as §5

The species named for data set [38] is Rattus norvegicus. Kind of data set: Selectivity ratio of EC50 for rat S1P3R to EC50 for rat S1P1R. The method in brief:
as §5

The target in data set [39] is Sphingosine 1-phosphate receptor 3 (Homo sapiens, UniProt Q99500). Kind of data set: Agonist activity at human S1P3R expressed in CHO-K1 cells by [35S]GTPgammaS binding assay. It counts as functional, cell-based. An outline of the steps: as §5
Data set [40] has as its target Sphingosine 1-phosphate receptor 1 (Homo sapiens, UniProt P21453). Briefly: Agonist activity at human S1P1 receptor expressed in CHO-K1 cells by [35S]GTPgammaS binding assay. It counts as functional, cell-based. The method in brief: as §5

pEC50: −log10 of the molar value. Activity calls are given as the source filed them. The calls are words filed in the database; no cut-off is given here.

Sequence of Sphingosine 1-phosphate receptor 2 (Homo sapiens) (O95136 whole entry): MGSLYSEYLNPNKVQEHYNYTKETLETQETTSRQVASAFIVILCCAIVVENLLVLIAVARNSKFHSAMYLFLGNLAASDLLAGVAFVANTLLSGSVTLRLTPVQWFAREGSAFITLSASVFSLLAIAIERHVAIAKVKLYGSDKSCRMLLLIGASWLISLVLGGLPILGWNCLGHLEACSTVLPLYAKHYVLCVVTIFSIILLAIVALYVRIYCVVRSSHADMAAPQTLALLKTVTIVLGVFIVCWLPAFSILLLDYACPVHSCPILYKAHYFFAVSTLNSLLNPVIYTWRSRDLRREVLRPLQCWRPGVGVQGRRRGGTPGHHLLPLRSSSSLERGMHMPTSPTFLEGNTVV
Sequence of Sphingosine 1-phosphate receptor 1 (Rattus norvegicus, UniProt P48303) (P48303 whole entry): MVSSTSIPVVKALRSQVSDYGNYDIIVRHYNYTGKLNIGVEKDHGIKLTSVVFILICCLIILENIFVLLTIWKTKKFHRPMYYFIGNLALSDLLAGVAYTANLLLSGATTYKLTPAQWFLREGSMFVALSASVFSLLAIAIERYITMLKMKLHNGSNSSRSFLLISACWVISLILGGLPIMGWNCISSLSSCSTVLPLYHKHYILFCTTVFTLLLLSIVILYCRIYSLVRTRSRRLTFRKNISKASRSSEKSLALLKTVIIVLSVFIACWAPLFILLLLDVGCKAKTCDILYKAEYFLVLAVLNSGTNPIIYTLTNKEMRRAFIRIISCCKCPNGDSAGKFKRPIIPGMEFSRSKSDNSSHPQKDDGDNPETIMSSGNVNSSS
Sequence of Sphingosine 1-phosphate receptor 5 (Q9H228 whole entry): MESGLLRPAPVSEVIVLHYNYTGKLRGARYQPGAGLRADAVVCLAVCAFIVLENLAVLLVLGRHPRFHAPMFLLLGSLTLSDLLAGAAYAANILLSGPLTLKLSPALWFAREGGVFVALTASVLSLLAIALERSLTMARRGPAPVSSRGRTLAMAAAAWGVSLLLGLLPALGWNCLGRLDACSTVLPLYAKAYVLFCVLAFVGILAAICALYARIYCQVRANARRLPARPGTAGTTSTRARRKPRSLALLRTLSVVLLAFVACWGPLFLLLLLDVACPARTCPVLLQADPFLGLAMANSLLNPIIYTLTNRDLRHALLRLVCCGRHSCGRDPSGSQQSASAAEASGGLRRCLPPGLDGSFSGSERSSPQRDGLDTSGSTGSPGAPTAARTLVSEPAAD
Sequence of Sphingosine 1-phosphate receptor 3 (Q99500 whole entry): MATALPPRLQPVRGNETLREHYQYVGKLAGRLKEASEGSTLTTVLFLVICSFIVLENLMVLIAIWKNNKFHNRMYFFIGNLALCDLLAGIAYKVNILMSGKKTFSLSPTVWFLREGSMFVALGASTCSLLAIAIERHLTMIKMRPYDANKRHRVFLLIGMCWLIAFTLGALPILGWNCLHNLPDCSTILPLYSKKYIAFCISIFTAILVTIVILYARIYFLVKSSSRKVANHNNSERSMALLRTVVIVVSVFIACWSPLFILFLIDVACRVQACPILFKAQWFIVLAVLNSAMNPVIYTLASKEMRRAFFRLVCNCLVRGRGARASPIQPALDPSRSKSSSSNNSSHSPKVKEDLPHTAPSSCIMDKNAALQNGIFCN
Sequence of Sphingosine 1-phosphate receptor 1 (Homo sapiens, UniProt P21453) (P21453 whole entry): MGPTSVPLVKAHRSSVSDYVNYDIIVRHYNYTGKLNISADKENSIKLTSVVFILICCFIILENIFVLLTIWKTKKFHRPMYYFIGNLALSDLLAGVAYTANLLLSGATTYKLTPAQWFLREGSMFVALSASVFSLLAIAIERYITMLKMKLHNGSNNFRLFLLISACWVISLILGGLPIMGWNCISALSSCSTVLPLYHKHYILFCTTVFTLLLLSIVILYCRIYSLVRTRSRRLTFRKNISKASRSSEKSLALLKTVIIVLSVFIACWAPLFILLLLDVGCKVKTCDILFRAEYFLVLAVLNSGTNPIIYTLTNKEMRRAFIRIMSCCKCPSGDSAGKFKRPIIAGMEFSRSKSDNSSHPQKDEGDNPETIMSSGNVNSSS

Consider `Cc1ccc(CCCC(=O)c2ccc(CC[C@@](C)(N)CO)n2C)cc1`, for which the result in data set [1] and in data set [27] was Active. In addition, the Cmax (commonly the maximum level reached in the sampled fluid or tissue) in data set [2] amounted to 26.4 ng/mL; in [5], 220 ng/mL; in data set [9], 18.2 ng/mL; in data set [29], 1.89 ng/mL. Further, the Tmax – broadly, the time from dosing to the highest level – in [3] was found to be 3.25 h; in data set [10], 9.5 h; in data set [19] it was 9 h; in data set [30], 4.75 h. In addition, the values for the half-life in data set [4] and in data set [32] were 10.4 h and 5.4 h, respectively. Besides, the values for the F in data set [6] and in data set [20] were 80.6% and 90.8%, respectively. The Activity in data set [7] is 71.5%; in data set [13], 18.4%; in data set [21] it was 30.1%; in data set [25] it was 27.4%. Further, the results for the t1/2 in [8] and in data set [18] were 10.9 h and 11.6 h, respectively. In addition, the clearance (as a rule, the rate of elimination divided by the concentration) in [11] is 33.7 mL/min/kg; in [28], 38 mL/min/kg. Further, the area under the curve (AUC) (in general, concentration integrated over time) in data set [12] is 686 ng·h/mL; in data set [23], 6280 ng·h/mL. The outcome in [14] and in [24] was inactive. The values for the Vd in data set [15] and in data set [17] were 17.1 L/kg and 18.1 L/kg, respectively. Further, the AUC(0-inf) (as a rule, total exposure, with the tail of the curve extrapolated) in data set [16] came to 31.7 ng·h/mL; in data set [31] it was 346 ng·h/mL. Moreover, the bioavailability (commonly dose-corrected exposure relative to a reference, in per cent) is 72.2% in [22] and 69.5% in data set [26].

As to `CCCCCCCCc1ccc(CC[C@](N)(CO)COP(=O)(O)O)cc1` [FTY720-P], the negative-log EC50 (pEC50) – broadly, −log10 of the EC50, conventionally taken in molar units – was 9.54 in data set [33] and 8.89 in [34]. For the same compound, the outcome in [35] was inactive.

Turning to `Cc1ccc(CCCC(=O)c2ccc(CC[C@@](C)(N)COP(=O)(O)O)n2C)cc1`, the negative logarithm of the EC50 (pEC50) in [36] was 7.68; in [33], 8.74; in data set [34] it was 6.70; in data set [39], 6.46; in [40], 8.96. Besides, the Ratio EC50 came out at 320 in data set [37] and 100 in data set [38]. Moreover, in data set [35], the outcome was inactive.
